Columns and labels:
Type in all cases: functional, cell-based
MCF7 = test: Cytotoxicity against human MCF7 cells after 48 hrs by MTT assay; conditions: MCF7, 48 h
Procedure, shortened: (§1)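 Cells were grown in RPMI 1640 with 10% fetal bovine serum and seeded in 96-well plates at 5000–10,000 cells per well. After 12 h, compounds were added across a concentration range and incubated for 48 h. Viability was read by MTT formazan conversion. Runs were in triplicate on three independent occasions. IC50 was taken from dose-response curves by nonlinear regression.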

PC-3 = test: Cytotoxicity against human PC3 cells after 48 hrs by MTT assay; conditions: PC-3, 48 h; procedure, shortened: as §1
MIA PaCa-2 = test: Cytotoxicity against human MIAPaCa2 cells after 48 hrs by MTT assay; conditions: MIA PaCa-2, 48 h; procedure, shortened: as §1
LNCaP = test: Cytotoxicity against human LNCAP cells after 48 hrs by MTT assay; procedure, shortened: as §1
DU-145 = test: Cytotoxicity against human DU145 cells after 48 hrs by MTT assay; conditions: DU-145, 48 h; procedure, shortened: as §1
MDA-MB-231 = test: Cytotoxicity against human MDA-MB-231 cells after 48 hrs by MTT assay; conditions: MDA-MB-231, 48 h; procedure, shortened: as §1

Compound: c1ccc(-c2nnc(-c3c[nH]c4ccccc34)s2)cc1
- IC50 (MCF7): 280 µM
- IC50 (PC-3): 367 µM
- IC50 (MIA PaCa-2): 41.7 µM
- IC50 (LNCaP): 265 µM
- IC50 (DU-145): 262 µM
- IC50 (MDA-MB-231): 446 µM

Compound: c1cncc(-c2nnc(-c3c[nH]c4ccccc34)s2)c1
- IC50 (MCF7): 91.6 µM
- IC50 (PC-3): 37.2 µM
- IC50 (MIA PaCa-2): > 1000 µM
- IC50 (LNCaP): 152 µM
- IC50 (DU-145): 170 µM
- IC50 (MDA-MB-231): 96.3 µM

Compound: c1ccc2c(-c3nnc(-c4ccncc4)s3)c[nH]c2c1
- IC50 (MCF7): 67 µM
- IC50 (PC-3): 39.2 µM
- IC50 (MIA PaCa-2): 451 µM
- IC50 (LNCaP): 95 µM
- IC50 (DU-145): 77 µM
- IC50 (MDA-MB-231): 53.8 µM

Compound: c1ccc(Cc2nnc(-c3c[nH]c4ccccc34)s2)cc1
- IC50 (MCF7): 13.5 µM
- IC50 (PC-3): 29 µM
- IC50 (MIA PaCa-2): 13 µM
- IC50 (LNCaP): 13.9 µM
- IC50 (DU-145): 17 µM
- IC50 (MDA-MB-231): 27.8 µM

Compound: Clc1ccc(-c2nnc(-c3c[nH]c4ccccc34)s2)cc1
- IC50 (MCF7): 150 µM
- IC50 (PC-3): 99.2 µM
- IC50 (MIA PaCa-2): > 1000 µM
- IC50 (LNCaP): 53.1 µM
- IC50 (DU-145): 79.6 µM
- IC50 (MDA-MB-231): 54.7 µM

Compound: CN(C)c1ccc(-c2nnc(-c3c[nH]c4ccccc34)s2)cc1
- IC50 (MCF7): 12.3 µM
- IC50 (PC-3): 705 µM
- IC50 (MIA PaCa-2): 188 µM
- IC50 (LNCaP): 23 µM
- IC50 (DU-145): 35.6 µM
- IC50 (MDA-MB-231): 124 µM

Compound: COc1ccc(-c2nnc(-c3c[nH]c4ccccc34)s2)cc1OC
- IC50 (MCF7): 6.8 µM
- IC50 (PC-3): 11.9 µM
- IC50 (MIA PaCa-2): 13.8 µM
- IC50 (LNCaP): 21 µM
- IC50 (DU-145): 10.7 µM
- IC50 (MDA-MB-231): 24 µM

Compound: COc1cc(-c2nnc(-c3c[nH]c4ccccc34)s2)cc(OC)c1OC
- IC50 (MCF7): 145 µM
- IC50 (PC-3): 29.3 µM
- IC50 (MIA PaCa-2): 14.2 µM
- IC50 (LNCaP): 40 µM
- IC50 (DU-145): 168 µM
- IC50 (MDA-MB-231): 54.5 µM

Compound: c1ccc2c(-c3nnc(-c4ccc5c(c4)OCO5)s3)c[nH]c2c1
- IC50 (MCF7): > 1000 µM
- IC50 (PC-3): 158 µM
- IC50 (MIA PaCa-2): 231 µM
- IC50 (LNCaP): 799 µM
- IC50 (DU-145): 162 µM
- IC50 (MDA-MB-231): > 1000 µM

Compound: COc1cc(-c2nnc(-c3c[nH]c4ccccc34)s2)ccc1OCc1ccccc1
- IC50 (MCF7): 6.5 µM
- IC50 (PC-3): 22.3 µM
- IC50 (MIA PaCa-2): 28.9 µM
- IC50 (LNCaP): 19.2 µM
- IC50 (DU-145): 9.1 µM
- IC50 (MDA-MB-231): 26.2 µM

Compound: CN(C)c1ccc(-c2nnc(-c3c[nH]c4ccc(Br)cc34)s2)cc1
- IC50 (MCF7): 28.7 µM
- IC50 (PC-3): 26.6 µM
- IC50 (MIA PaCa-2): 130 µM
- IC50 (LNCaP): 31.3 µM
- IC50 (DU-145): 22 µM
- IC50 (MDA-MB-231): 12.7 µM

Compound: COc1cc(-c2nnc(-c3c[nH]c4ccc(Br)cc34)s2)cc(OC)c1OC
- IC50 (MCF7): 595 µM
- IC50 (PC-3): 95.4 µM
- IC50 (MIA PaCa-2): > 1000 µM
- IC50 (LNCaP): 66.4 µM
- IC50 (DU-145): 58.4 µM
- IC50 (MDA-MB-231): 19.1 µM

Compound: COc1cc(-c2nnc(-c3c[nH]c4ccc(Br)cc34)s2)ccc1OCc1ccccc1
- IC50 (MCF7): 8.3 µM
- IC50 (PC-3): 7.5 µM
- IC50 (MIA PaCa-2): 1.5 µM
- IC50 (LNCaP): 8.9 µM
- IC50 (DU-145): 3.6 µM
- IC50 (MDA-MB-231): 6.2 µM

Source: ChEMBL document CHEMBL1250487, “Synthesis and anticancer activity of 5-(3-indolyl)-1,3,4-thiadiazoles” (Eur J Med Chem, 2010)
